Measurements from ChEMBL document CHEMBL1144689, “Antileukemic activity of genistein, a major isoflavone present in soy products” (J Nat Prod, 2008).
Calls of active or inactive are those of the source. The rule behind the calls is not given here.

How the values were obtained:
L1210 [1] = assay: Antileukemic activity against mouse L1210 cells at 10 uM after 48 hrs by clonogenic assay; assay type: functional
Procedure, shortened: (§1)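 Murine L1210 cells cultured in RPMI-1640 with 5% heat-inactivated FCS and 6 µM 2-mercaptoethanol. Log-phase cells at 2 × 10^4 cells/mL exposed to 1–20 µM for 12, 24 or 48 h, then drug removed by centrifugation. 100 cells plated in 0.45% soft agar with 10% serum. Colonies >50 cells counted at day 7. Result as % relative to untreated control. Triplicate, three repeats, mean ± SEM.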

L1210 [2] = assay: Antileukemic activity against mouse L1210 cells at 10 uM after 12 hrs by clonogenic assay; assay type: functional; procedure, shortened: as §1
L1210 [3] = assay: Growth inhibition of mouse L1210 cells at 1 uM after 48 hrs; assay type: functional; conditions: L1210, 48 h, read-out: GI
Procedure, shortened: (§2)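 For L1210 (RPMI-1640, 5% heat-inactivated FCS, 6 µM 2-mercaptoethanol), log-phase cultures at 2 × 10^4 cells/mL were given 1–20 µM for 12, 24 or 48 h. Coulter particle counter counts were expressed as % growth inhibition versus untreated control. IG50 was taken at 24 h. Triplicate, three repeats, mean ± SEM.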

L1210 [4] = assay: Growth inhibition of mouse L1210 cells at 10 uM after 12 hrs; assay type: functional; conditions: L1210, 12 h, read-out: GI; procedure, shortened: as §2
L1210 [5] = assay: Antileukemic activity against mouse L1210 cells at 20 uM after 48 hrs by clonogenic assay; assay type: functional; procedure, shortened: as §1
L1210 [6] = assay: Antileukemic activity against mouse L1210 cells at 1 uM after 24 hrs by clonogenic assay; assay type: functional; procedure, shortened: as §1
L1210 [7] = assay: Growth inhibition of mouse L1210 cells at 2 uM after 24 hrs; assay type: functional; conditions: L1210, 24 h, read-out: GI; procedure, shortened: as §2
L1210 [8] = assay: Growth inhibition of mouse L1210 cells at 5 uM after 12 hrs; assay type: functional; conditions: L1210, 12 h, read-out: GI; procedure, shortened: as §2
L1210 [9] = assay: Growth inhibition of mouse L1210 cells at 1 uM after 12 hrs; assay type: functional; conditions: L1210, 12 h, read-out: GI; procedure, shortened: as §2
[10] = Growth inhibition of human KG1a cells after 48 hrs; assay type: functional, KG-1a
Procedure, shortened: (§3)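 Human leukemic cells (RPMI-1640, 10% heat-inactivated FBS), log phase, seeded at 2 × 10^4 cells/mL. Exposed to 1, 2, 5, 10 or 20 µM (DMSO stock). Cell number counted with a Coulter particle counter at 48 h. Growth inhibition as % of untreated control. IG50 is the concentration giving 50% inhibition. Triplicate, three repeats, mean ± SEM.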

L1210 [11] = assay: Antileukemic activity against mouse L1210 cells at 10 uM after 24 hrs by clonogenic assay; assay type: functional; procedure, shortened: as §1
L1210 [12] = assay: Antileukemic activity against mouse L1210 cells at 20 uM after 24 hrs by clonogenic assay; assay type: functional; procedure, shortened: as §1
L1210 [13] = assay: Growth inhibition of mouse L1210 cells at 20 uM after 24 hrs; assay type: functional; conditions: L1210, 24 h, read-out: GI; procedure, shortened: as §2
MOLT-3 [14] = assay: Antileukemic activity against human MOLT3 cells after 24 hrs by clonogenic assay; assay type: functional; conditions: MOLT-3, 24 h, read-out: LC50 (the source's name)
Procedure, shortened: (§4)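 Log-phase cells seeded at 2 × 10^4 cells/mL in RPMI-1640 with 10% heat-inactivated FBS at 37 °C, 5% CO2, then exposed 24 h to 1–20 µM (DMSO stock). Drug washed out by centrifugation. 100 cells plated in 0.45% soft agar with 20% serum for 15 days, and colonies (>50 cells) counted. Loss of clonogenicity is relative to untreated control. Triplicates, repeated three times, mean ± SEM. LC50 read from the dose curve.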

[15] = Growth inhibition of human KG1a cells at 5 uM after 48 hrs; assay type: functional; conditions: KG-1a; procedure, shortened: as §3
HL-60 [16] = assay: Antileukemic activity against human HL60 cells after 24 hrs by clonogenic assay; assay type: functional; conditions: HL-60, 24 h, read-out: LC50 (the source's name); procedure, shortened: as §4
HL-60 [17] = assay: Growth inhibition of human HL60 cells after 48 hrs; assay type: functional; procedure, shortened: as §3
Raji [18] = assay: Antileukemic activity against human Raji cells at >2 uM after 24 hrs by clonogenic assay; assay type: functional
Procedure, shortened: (§5)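 Log-phase cells at 2 × 10^4 cells/mL in RPMI-1640 with 10% heat-inactivated FBS, 37 °C, 5% CO2. Drug (DMSO stock) at 1, 2, 5, 10 or 20 µM for 24 h, removed by centrifugation. 100 cells plated in 0.45% soft agar with 20% serum. Colonies >50 cells counted after 15 days. Loss of clonogenicity as % of untreated control. Triplicate, three repeats, mean ± SEM.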

Raji [19] = assay: Growth inhibition of human Raji cells after 48 hrs; assay type: functional; procedure, shortened: as §3
HL-60 [20] = assay: Induction of p57KIP2 re-expression in human HL60 cellular RNA at 1 to 20 uM after 48 hrs by RT-PCR; assay type: functional, cell-based
Procedure, shortened: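 HL-60 cells treated 48 h with 1–20 µM. p57KIP2 transcript detected by RT-PCR against 18S rRNA reference, with cycles set in the exponential phase. Products resolved on 2% agarose with ethidium bromide staining. Repeated twice.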

L1210 [21] = assay: Antileukemic activity against mouse L1210 cells at 1 uM after 12 hrs by clonogenic assay; assay type: functional; procedure, shortened: as §1
L1210 [22] = assay: Growth inhibition of mouse L1210 cells at 20 uM after 48 hrs; assay type: functional; conditions: L1210, 48 h, read-out: GI; procedure, shortened: as §2
L1210 [23] = assay: Antileukemic activity against mouse L1210 cells after 24 hrs by clonogenic assay; assay type: functional; conditions: L1210, 24 h, read-out: LC50 (the source's name)
Procedure, shortened: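 Murine L1210 grown in RPMI-1640 with 5% heat-inactivated FCS and 6 µM 2-mercaptoethanol. Log-phase cells at 2 × 10^4 cells/mL exposed to 1–20 µM for 24 h. Drug removed by centrifugation. 100 cells plated in 0.45% soft agar with 10% serum for 7 days, and colonies (>50 cells) counted. Loss is relative to untreated control. Triplicates, three experiments, mean ± SEM.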

L1210 [24] = assay: Growth inhibition of mouse L1210 cells at 5 uM after 48 hrs; assay type: functional; conditions: L1210, 48 h, read-out: GI; procedure, shortened: as §2
L1210 [25] = assay: Antileukemic activity against mouse L1210 cells at 20 uM after 12 hrs by clonogenic assay; assay type: functional; procedure, shortened: as §1
MOLT-3 [26] = assay: Antileukemic activity against human MOLT3 cells at 1 uM after 24 hrs by clonogenic assay; assay type: functional; procedure, shortened: as §5

Compound `O=c1c(-c2ccc(O)cc2)coc2cc(O)cc(O)c12` [GENISTEIN] has an Activity (L1210 [1]) of 81.1%, an Activity (L1210 [2]) of 94% and an inhibition of growth at 1 µM (L1210 [3]) of 13.2%. The inhibition of growth at 10 µM (L1210 [4]) was 23.8%, the Activity (L1210 [5]) was 99.7% and the Activity (L1210 [6]) was 6%. For the same compound, the inhibition of growth at 2 µM (L1210 [7]) was 11.4%, the inhibition of growth at 5 µM (L1210 [8]) was 15.1% and the inhibition of growth at 1 µM (L1210 [9]) was 3.2%. The IG50 [10] was 23 µM, the Activity (L1210 [11]) was 63% and the Activity (L1210 [12]) was 97%. The inhibition of growth at 20 µM (L1210 [13]) was 66.7%, the CC50 (MOLT-3 [14]) was 7.5 µM and the inhibition at 5 µM [15] was greater than 10%. It also gave a CC50 (HL-60 [16]) of 6.3 µM, an IG50 (HL-60 [17]) of 18.2 µM and an Activity (Raji [18]) greater than 10%. The IG50 (Raji [19]) was 18.6 µM, the Activity (HL-60 [20]) was “Active” and the Activity (L1210 [21]) was 11%. It also gave an inhibition of growth at 20 µM (L1210 [22]) of 93.1%, a CC50 (L1210 [23]) of 6.5 µM and an inhibition of growth at 5 µM (L1210 [24]) of 55.9%. It also gave an Activity (L1210 [25]) of 100% and an Activity (MOLT-3 [26]) greater than 10%.
